Experimental data pooled from the literature.
Lines come from different studies, so protocols differ.
Melanocortin receptor 5: Melanocortin receptor 5 (Mus musculus, UniProt P41149)
rep main protease: Replicase polyprotein 1ab, main protease (rep, Severe acute respiratory syndrome-related coronavirus, UniProt P0C6X7)

| Compound | target | observed | mode | technique | notes | measurement | value |
| --- | --- | --- | --- | --- | --- | --- | --- |
| Clc1cccc(N2CCNCC2)c1Cl | Muscarinic acetylcholine receptor M4 (CHRM4, Homo sapiens, UniProt P08173) | ligand displacement | – | radioligand | cell membranes | Ki | > 63.1 µM |
| COc1ccc(-c2nsc(NC(=O)[C@@H]3C[C@H]3C)c2C)cc1 | Metabotropic glutamate receptor 1 (GRM1, Homo sapiens, UniProt Q13255) | calcium signal | antagonist | – | – | IC50 | 0.0089 µM |
| CN[C@]1(c2ccccc2Cl)CCCCC1=O | Ferritin light chain (FTL, Equus caballus, UniProt P02791) | cell-free assay | – | fluorescence | – | Kd | 42 µM |
| C[C@@H]1NC(=O)[C@H](CCCN)NC(=O)[C@H](Cc2ccccc2)NC(=O)[C@H](Cc2ccccc2)NC(=O)[C@H](CCCNC(=N)N)NC(=O)[C@@H]2CCCN2C(=O)[C@H]2CCCN2C(=O)[C@H](Cc2ccccc2)NC1=O | Melanocortin receptor 5 | reporter gene | agonist | – | – | EC50 | > 100 µM |
| CN1CCC(C(c2ccccc2)c2ccccc2)CC1 | Histamine H1 receptor (HRH1, Homo sapiens, UniProt P35367) | cell-free assay | – | radioligand | – | Ki | 0.0251 µM |
| O=C(O)[C@H]1O[C@@H](Oc2cc3oc(-c4ccccc4)cc(=O)c3c(O)c2O)[C@H](O)[C@@H](O)[C@@H]1O | rep main protease | enzyme activity | inhibitor | – | – | IC50 | 101 µM |
| C[C@@H]1NC(=O)[C@H](CC(N)=O)NC(=O)[C@H](Cc2ccccc2)NC(=O)[C@H](Cc2cccc3ccccc23)NC(=O)[C@H](CCCNC(=N)N)NC(=O)[C@@H]2CCCN2C(=O)[C@H]2CCCN2C(=O)[C@H](Cc2ccccc2)NC1=O | Melanocortin receptor 5 | reporter gene | agonist | – | – | EC50 | > 100 µM |
| O=C1c2c(O)cc(O)cc2O[C@H](c2cc(O)c(O)c(O)c2)[C@H]1O | rep main protease | enzyme activity | inhibitor | – | – | IC50 | 4.58 µM |
| [Hg+2] | rep main protease | enzyme activity | inhibitor | – | – | Ki | 0.5 µM |
